# Calls of active or inactive are those of the source. No cut-off for these calls is given here.
# Experiments:
# [1] = system: A549; test: Cytotoxicity against human A549 cells after 24 hrs by MTT assay; type: functional, cell-based; details: A549, 24 h
# How it was run: (§1)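 In vitro antiproliferative screen by MTT assay against human MCF-7 breast, HeLa cervical, A549 lung adenocarcinoma and HepG-2 hepatoma cells. Output is the IC50.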
# [2] = system: HeLa; test: Cytotoxicity against human HeLa cells after 24 hrs by MTT assay; type: functional, cell-based; how it was run: as §1
# [3] = system: MCF7; test: Cytotoxicity against human MCF7 cells after 24 hrs by MTT assay; type: functional, cell-based; details: MCF7, 24 h; how it was run: as §1
# [4] = system: HepG2; test: Cytotoxicity against human HepG2 cells after 24 hrs by MTT assay; type: functional, cell-based; details: HepG2, 24 h; how it was run: as §1
# [5] = system: L02; test: Cytotoxicity against human L02 cells after 24 hrs by MTT assay; type: cell-based; details: L02, 24 h
# How it was run: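 Normal human liver L02 cells were tested at multiple concentrations in an MTT assay. Output is the median cytotoxic concentration (CC50).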
# [6] = system: MCF7; test: Cell cycle arrest in human MCF7 cells assessed as accumulation at G1 phase at 0.3 uM after 12 hrs by propidium iodide staining based flow cytometric method (reference value: 58.69 to 62.23%); type: functional
# [7] = system: MCF7; test: Cell cycle arrest in human MCF7 cells assessed as accumulation at G2/M phase at 0.3 uM after 12 hrs by propidium iodide staining based flow cytometric method (reference value: 5.43 to 13.68%); type: functional
# [8] = system: MCF7; test: Cell cycle arrest in human MCF7 cells assessed as accumulation at G1 phase at 0.6 uM after 12 hrs by propidium iodide staining based flow cytometric method (reference value: 58.69 to 62.23%); type: functional
# [9] = system: MCF7; test: Cell cycle arrest in human MCF7 cells assessed as accumulation at S phase at 0.6 uM after 12 hrs by propidium iodide staining based flow cytometric method (reference value: 27.63 to 32.34%); type: functional
# [10] = system: MCF7; test: Cell cycle arrest in human MCF7 cells assessed as accumulation at G2/M phase at 0.6 uM after 12 hrs by propidium iodide staining based flow cytometric method (reference value: 5.43 to 13.68%); type: functional
# [11] = system: MCF7; test: Cell cycle arrest in human MCF7 cells assessed as accumulation at G1 phase at 0.9 uM after 12 hrs by propidium iodide staining based flow cytometric method (reference value: 58.69 to 62.23%); type: functional
# [12] = system: MCF7; test: Cell cycle arrest in human MCF7 cells assessed as accumulation at S phase at 0.9 uM after 12 hrs by propidium iodide staining based flow cytometric method (reference value: 27.63 to 32.34%); type: functional
# [13] = system: MCF7; test: Cell cycle arrest in human MCF7 cells assessed as accumulation at G2/M phase at 0.9 uM after 12 hrs by propidium iodide staining based flow cytometric method (reference value: 5.43 to 13.68%); type: functional
# [14] = system: MCF7; test: Cell cycle arrest in human MCF7 cells assessed as accumulation at S phase at 0.6 uM after 4 hrs by propidium iodide staining based flow cytometric method (reference value: 29.55 to 32.22%); type: functional
# [15] = system: MCF7; test: Cell cycle arrest in human MCF7 cells assessed as accumulation at G2/M phase at 0.6 uM after 4 hrs by propidium iodide staining based flow cytometric method (reference value: 7.59 to 9.58%); type: functional
# [16] = system: MCF7; test: Cell cycle arrest in human MCF7 cells assessed as accumulation at G1 phase at 0.6 uM after 8 hrs by propidium iodide staining based flow cytometric method (reference value: 60.19 to 60.87%); type: functional
# [17] = system: MCF7; test: Cell cycle arrest in human MCF7 cells assessed as accumulation at S phase at 0.6 uM after 8 hrs by propidium iodide staining based flow cytometric method (reference value: 29.55 to 32.22%); type: functional
# [18] = system: MCF7; test: Cell cycle arrest in human MCF7 cells assessed as accumulation at G2/M phase at 0.6 uM after 8 hrs by propidium iodide staining based flow cytometric method (reference value: 7.59 to 9.58%); type: functional
# [19] = system: MCF7; test: Cell cycle arrest in human MCF7 cells assessed as accumulation at S phase at 0.6 uM after 16 hrs by propidium iodide staining based flow cytometric method (reference value: 29.55 to 32.22%); type: functional
# [20] = system: MCF7; test: Cell cycle arrest in human MCF7 cells assessed as accumulation at G2/M phase at 0.6 uM after 16 hrs by propidium iodide staining based flow cytometric method (reference value: 7.59 to 9.58%); type: functional
# [21] = system: MCF7; test: Induction of apoptosis in human MCF7 cells assessed as viable cells at 2 uM after 24 hrs by Annexin-V-FITC/propidium iodide staining based flow cytometric method (reference value: 91.6 to 92.7%); type: functional; details: MCF7, 24 h, read-out: Activity
# [22] = system: MCF7; test: Induction of apoptosis in human MCF7 cells assessed as early apoptotic cells at 2 uM after 24 hrs by Annexin-V-FITC/propidium iodide staining based flow cytometric method (reference value: 2.36 to 2.86%); type: functional
# [23] = system: MCF7; test: Induction of apoptosis in human MCF7 cells assessed as late apoptotic cells at 2 uM after 24 hrs by Annexin-V-FITC/propidium iodide staining based flow cytometric method (reference value: 2 to 3.7%); type: functional
# [24] = system: MCF7; test: Induction of apoptosis in human MCF7 cells assessed as viable cells at 4 uM after 24 hrs by Annexin-V-FITC/propidium iodide staining based flow cytometric method (reference value: 91.6 to 92.7%); type: functional; details: MCF7, 24 h, read-out: Activity
# [25] = system: MCF7; test: Induction of apoptosis in human MCF7 cells assessed as late apoptotic cells at 4 uM after 24 hrs by Annexin-V-FITC/propidium iodide staining based flow cytometric method (reference value: 2 to 3.7%); type: functional
# [26] = system: MCF7; test: Induction of apoptosis in human MCF7 cells assessed as necrotic cells at 4 uM after 24 hrs by Annexin-V-FITC/propidium iodide staining based flow cytometric method (reference value: 2.35 to 2.49%); type: functional
# [27] = system: MCF7; test: Induction of apoptosis in human MCF7 cells assessed as early apoptotic cells at 8 uM after 24 hrs by Annexin-V-FITC/propidium iodide staining based flow cytometric method (reference value: 2.36 to 2.86%); type: functional
# [28] = system: MCF7; test: Induction of apoptosis in human MCF7 cells assessed as late apoptotic cells at 8 uM after 24 hrs by Annexin-V-FITC/propidium iodide staining based flow cytometric method (reference value: 2 to 3.7%); type: functional
# [29] = system: MCF7; test: Induction of apoptosis in human MCF7 cells assessed as necrotic cells at 8 uM after 24 hrs by Annexin-V-FITC/propidium iodide staining based flow cytometric method (reference value: 2.35 to 2.49%); type: functional
# [30] = system: MCF7; test: Induction of apoptosis in human MCF7 cells assessed as viable cells at 12 uM after 24 hrs by Annexin-V-FITC/propidium iodide staining based flow cytometric method (reference value: 91.6 to 92.7%); type: functional; details: MCF7, 24 h, read-out: Activity
# [31] = system: MCF7; test: Induction of apoptosis in human MCF7 cells assessed as late apoptotic cells at 12 uM after 24 hrs by Annexin-V-FITC/propidium iodide staining based flow cytometric method (reference value: 2 to 3.7%); type: functional
# [32] = system: MCF7; test: Upregulation of CDK1 expression in human MCF7 cells at 0.5 to 2 uM after 24 hrs by Western blot analysis; type: functional, cell-based
# [33] = system: MCF7; test: Down regulation of cyclin B1 expression in human MCF7 cells at 0.5 to 2 uM after 24 hrs by Western blot analysis; type: functional, cell-based
# [34] = system: MCF7; test: Down regulation of cyclin D1 expression in human MCF7 cells at 0.5 to 2 uM after 24 hrs by Western blot analysis; type: functional, cell-based
structure (smiles),measurement,setting,value
COc1cc([C@@H]2c3cc4c(cc3[C@H](OC(=O)CN3CCN(c5ccc(Cl)c(Cl)c5)CC3)[C@H]3COC(=O)[C@H]23)OCO4)cc(OC)c1OC,IC50,[1],6.32 µM
same,IC50,[2],5.1 µM
same,IC50,[3],2.78 µM
same,IC50,[4],7.93 µM
same,IC50,[5],> 100 µM
same,Activity,[6],38.07%
same,Activity,[7],37.72%
same,Activity,[8],18.24 - 26.54%
same,Activity,[9],4.21 - 20.78%
same,Activity,[10],60.98 - 69.25%
same,Activity,[11],8.32%
same,Activity,[12],10.65%
same,Activity,[13],81.03%
same,Activity,[14],23.99%
same,Activity,[15],29.43%
same,Activity,[16],29.54%
same,Activity,[17],26.13%
same,Activity,[18],44.13%
same,Activity,[19],5.92%
same,Activity,[20],85.57%
same,viability at 2 µM,[21],81.2%
same,Activity,[22],10.1%
same,Activity,[23],6.11%
same,viability at 4 µM,[24],72.4%
same,Activity,[25],10.5%
same,Activity,[26],5.64%
same,Activity,[27],14.7%
same,Activity,[28],14%
same,Activity,[29],3.45%
same,viability at 12 µM,[30],55.2%
same,Activity,[31],20.4%
same,Activity,[32],Active
same,Activity,[33],Active
same,Activity,[34],Active

# Reference: ChEMBL document CHEMBL4052804, “Design and synthesis of piperazine acetate podophyllotoxin ester derivatives targeting tubulin depolymerization as new anticancer agents” (Bioorg Med Chem Lett, 2017)
